TbHK1 inh = blocks Trypanosoma brucei hexokinase 1 activity | inhibition, % at 10 µM | AID 1430 | 220,000 compounds, 0.11% hits | recombinant TbHK1, G6PDH-coupled NADH A340;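 active means inhibition of 50% or more in the single-dose primary screen; inactive means inhibition below 50%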
p97 ATPase inh = human p97 ATPase inhibition | inhibition, % at 8 µM | P55072 | 220,000 compounds, 0.42% hits | recombinant p97 ATPase, Kinase-Glo ATP luminescence, 3 h; in the data active means inhibition above about 15%
Hck-Nef inh = blocks Nef-activated human Hck kinase | P08631 | Recombinant Hck-YEEI plus Nef, Z-Lyte FRET kinase assay | inhibition, % at 20 µM | 220,000 compounds, 0.68% hits | AID 463187;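 active means Hck-Nef kinase inhibition above about 50%, limit read from the data; inactive means inhibition below that limit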
RanGTP-Imp inh = inhibitors of RanGTP-importin-beta interaction, primary screen, biochemical, FRET, CFP-Ran, YFP-importin-beta, homogeneous. AID 2216. inhibition, % (concentration not given with the values). cell-free CFP-Ran/YFP-importin-beta FRET ratio. 300,000 compounds, 1.1% hits;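 active means more than half of the replicate wells show a fall in the fluorescence ratio signal beyond about 16%, limit read from the data, passing the limit was not always enough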
Runt-CBFb FRET = inhibitors of human RUNX1 Runt domain binding to CBFb; 220,000 compounds, 0.46% hits; inhibition, % at 20 µM; Cerulean-Runt/Venus-CBFb FRET ratio 530/480, 1 h;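 active means inhibition over about 50% at 20 µM in the single-dose screen, limit read from the data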
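Doses: 20 µM compound in 1% DMSO | Material: Cerulean-labeled Runt domain protein | Amount: Each fluorescent fusion protein 100 nM | Schedule: Two 1 h room-temperature incubations shielded from light | Measured by: FRET fluorescence | Evaluation: Loss of energy transfer signal | Controls: Unlabeled CBFb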
Runt-SMMHC FRET = Runt domain-CBFb-SMMHC interaction inhibition; Q01196+Q13951; Cerulean-Runt/Venus-CBFb-SMMHC FRET ratio 530/480, 1 h; inhibition, % at 20 µM; 220,000 compounds, 0.74% hits;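 active means mean inhibition across duplicate retests at 20 µM reaching about 50%, limit read from the data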;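 further: inhibitors lower the FRET ratio by blocking Runt binding to CBFb-SMMHC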
Runt-CBFb TRFRET = inhibitors of human RUNX1 Runt domain binding to CBFb; inhibition, % at 20 µM; AID 1502; 480 compounds, 20% hits; TR-FRET RUNX1 Runt domain-CBFb binding; shares compounds with Runt-CBFb FRET; in the data active means inhibition above about 40%
A number is an active result; n = inactive; u = inconclusive; x = no result given. A selection: hits, their analogues and other compounds. The true share with any hit is near 2.1%.

SMILES	TbHK1 inh	p97 ATPase inh	Hck-Nef inh	RanGTP-Imp inh	Runt-CBFb FRET	Runt-SMMHC FRET	Runt-CBFb TRFRET
CCCCOc1ccc(C(=O)N2CCN(CC(=O)Nc3ccc(C)cc3)CC2)cc1OC	x	x	x	n	x	x	x
COc1ccc(OC)c(Nc2c3c(nc4ccccc24)CCC3)c1	x	x	x	n	x	x	x
Fc1ccccc1C1CC(c2ccco2)=Nc2ccccc2S1 (configuration not stated)	n	n	n	n	50.4	n	n
COc1ccc(CCNC(=O)C2CCN(S(=O)(=O)c3cccc4nsnc34)CC2)cc1OC	n	n	n	n	81.0	n	n
Cc1ccc(NC(=S)N(CCN(C)C)Cc2cccs2)c(C)c1	n	n	n	n	54.1	n	n
CCOC(=O)c1c(-c2ccsc2)csc1N	n	n	n	n	n	n	x
Fc1cc(Br)ccc1Nc1nc2ccccc2n2nnnc12	n	n	n	u	n	n	x
O=C(O)C1OC(Oc2cc3oc(-c4ccccc4)cc(=O)c3c(O)c2O)C(O)C(O)C1O (configuration not stated)	n	n	n	n	55.8	n	n
CC1=NN(c2ccc(Cl)cc2)C(=O)/C1=C\c1cccn1-c1ccc(S(N)(=O)=O)cc1	n	n	n	n	n	n	x
Cc1cc(C)c(NC(=S)NCC2CCN(C(C)c3ccccc3)C2)c(C)c1 (configuration not stated)	n	n	n	n	54.1	n	n
O=C1C(Cl)=C(Nc2ccc3cn[nH]c3c2)C(=O)c2ccccc21	n	n	n	n	51.2	n	n
CCc1c(C)c(C#N)c2nc3ccccc3n2c1Nc1c(C)n(C)n(-c2ccccc2)c1=O	n	n	n	39.7	56.3	92.0	n
CCOC(=O)c1c(/N=C/N(C)C)sc(/C=N/Nc2ccccc2)c1-c1ccc(Cl)cc1	n	n	n	n	58.3	119.1	n
COc1ccc(-c2noc(CCC(=O)N3CCC(C)CC3)n2)cc1	n	n	n	n	85.1	n	n
O=C(O)C[C@@H]1C(=O)O[C@@H]2C(COC(=O)c3cc(O)c(O)c(O)c3)O[C@@H](OC(=O)c3cc(O)c(O)c(O)c3)[C@@H](OC(=O)c3cc(O)c(O)c4c3[C@H]1[C@H](O)C(=O)O4)[C@H]2OC(=O)c1cc(O)c(O)c(O)c1 (some centres not stated)	n	x	102.0	x	50.9	n	48.8
COc1ccc(S(=O)(=O)N(C(C)=O)c2ccc3oc(=O)sc3c2)cc1	n	n	n	n	67.0	58.2	n
C[N+](C)=C1SCC(C)(/C=N/O)S1 (configuration not stated)	n	n	n	n	n	n	x
Cc1ccc(C(=O)n2nnc3ccccc32)cc1[N+](=O)[O-]	n	n	n	n	88.9	n	n
Cc1c(Br)c([N+](=O)[O-])nn1CCCC(=O)Nc1sc2c(c1C(N)=O)CCC(C)C2 (configuration not stated)	n	n	n	n	n	n	x
O=C(O)c1ccc(CSc2nnc(-c3cccnc3)n2-c2ccc(Br)cc2)cc1	n	n	n	n	n	n	x
COc1cc(OC)nc(Oc2ccc(N)c(C)c2)n1	x	x	x	n	x	x	x
Cc1ccc2nc3c(cc(C(=O)NCCCn4ccnc4)n3C)c(=O)n2c1	n	n	n	n	53.6	77.1	n
O=C(CSc1nnc(CNC(=O)c2ccco2)o1)Nc1nc2ccccc2s1	n	n	n	n	55.8	n	63.7
Cc1cccnc1Nc1nc(-c2ccc(O)c(O)c2)cs1	n	n	n	n	64.6	51.6	n
CC(C)n1cc(C(=O)N2CCCC(N3CCN(c4cccc(Cl)c4)CC3)C2)cn1 (configuration not stated)	x	x	x	n	x	x	x
COc1ccc(OC)c(CCNC(=O)CCc2nnc3ccc(N4CCOCC4)nn23)c1	x	x	x	n	x	x	x
Cc1ccc2c(c1)sc(C)[n+]2CCCS(=O)(=O)[O-]	n	n	n	n	57.9	n	n
Cc1ccccc1NC(=O)C1c2cccc[n+]2CC(=O)N1Cc1ccc2c(c1)OCO2 (configuration not stated)	n	n	n	n	n	n	x
Cc1nc2ccccn2c1C(=O)NCCCN1CCOCC1	n	n	n	n	n	n	x
CN1CCN(C(=O)c2ccc3c(=O)n(-c4ccc(F)cc4)c(=S)[nH]c3c2)CC1	n	n	n	n	n	n	x
